High-throughput results: PubChem BioAssay, several laboratories
Exocytosis inh = blocks lytic granule exocytosis; TALL-104 LAMP-1 surface exposure, flow cytometry; cells stimulated with thapsigargin and PMA; inhibition, % at 10 µM; 360,000 compounds, 0.66% hits; AID 651702;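 active = inhibition above about 55%, limit read from the data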
NRP1-CendR mod = modulators of CendR peptide binding to human neuropilin-1. AID 602438. inhibition, % at 25 µM. O14786. 360,000 compounds, 0.85% hits. FAM-RPARPAR peptide binding to NRP-1, fluorescence polarization;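 active = inhibition or corrected inhibition above about 18%, plus a signal ratio from 0.5 to 1.5, limit read from the data, passing the limit was not always enough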
ARFGAP1 inhibitor = inhibits rat ARF GTPase activating protein 1. Q62848. Arfgap1-stimulated ARF1 GTP hydrolysis, GDP FP detection. inhibition, % at 16.5 µM. 360,000 compounds, 0.26% hits. AID 651572;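 active = inhibition above a per-plate limit, mean inhibition of low control wells plus 3 SD, cut at about 25% in these data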;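 note: 0% = DMSO wells with enzyme and 100% = wells lacking Arfgap1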
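material = rat Arfgap1 catalytic domain, aa 1-136 | also added = human ARF1(Δ1-17)-GTP substrate | compound dosing = one concentration, 16.5 µM, DMSO 1.26% | times = GTP hydrolysis reaction 2 h at 25 °C | measured by = FP, GDP Alexa 633 tracer displaced from anti-GDP antibody, 620/688 nm | evaluation = percent inhibition of Arfgap1-stimulated GTP hydrolysis | replication = single well per compound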
ASAP1 inh = ASAP1 ArfGAP inhibition; Q9ULH1; ASAP1-stimulated ARF1 GTP hydrolysis, GDP FP detection; inhibition, % at 16.5 µM; 360,000 compounds, 0.19% hits; AID 624377; in the data active = inhibition above about 25%;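 note: 0% = vehicle with enzyme and substrate and 100% = no enzyme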
V-ATPase pHluor = yeast V-ATPase proton transport regulation by pHLuorin. S. cerevisiae, pHLuorin cytosolic pH fluorescence. response, % at 10 µM. AID 504577. 350,000 compounds, 0.37% hits; in the data active = response mostly above about 7.3%, no sharp cut-off; inactive = mostly below about 5.4%; note: actives read high
ASAP1 inh confirm = ASAP1 inhibition confirmed; shares compounds with ASAP1 inh; ASAP1-stimulated Arf1 GTPase, GDP fluorescence polarization; inhibition, % at 16.5 µM; 620 compounds, 37% hits;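 active = mean inhibition over triplicates exceeds the hit threshold derived for the earlier primary screening run, cut at about 25% in these data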
ARFGAP1 confirm = rat ARFGAP1 inhibition, confirmed; shares compounds with ARFGAP1 inhibitor; ARFGAP1-stimulated ARF1 GTP hydrolysis, GDP tracer FP; inhibition, % at 16.5 µM; 890 compounds, 30% hits;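 active = average inhibition over triplicates above the hit cutoff set in the earlier primary screen, cut at about 25% in these data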;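 note: 0% = Arfgap1 plus ARF1-GTP with DMSO and 100% = wells lacking Arfgap1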
Granule exo CP1 = blocks lytic granule exocytosis | shares compounds with Exocytosis inh | TALL-104 cells, LAMP-1 externalization, flow cytometry; stimulated with PMA plus thapsigargin | inhibition, % at 10 µM | 1,500 compounds, 11% hits | AID 651954; in the data active = inhibition above about 60%;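 note: 0% = stimulated vehicle wells and 100% = unstimulated wells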
Numbers without * were called inactive; . = no result given; + = active, no number. In the library only some 2.2% were active in any assay of this set; here they are far more common.

SMILES	Exocytosis inh	NRP1-CendR mod	ARFGAP1 inhibitor	ASAP1 inh	V-ATPase pHluor	ARFGAP1 confirm	others
CC1C(=O)N2CCCc3cc(NC(=O)C(=O)NCc4cccnc4)cc1c32 (centres undefined)	-13.0	-10.6	26.9*	-6.0	-1.6	-3.1
CCn1c(=S)sc2c(=O)n(CC(=O)Nc3cccc(Cl)c3)c(C)nc21	-3.9	-3.8	3.6	0.5	-6.0	.
CCOC(=O)CN1Cc2cccc(C(=O)O)c2C1=O	0.8	-3.3	25.3*	-0.4	-0.5	0.6
COC(=O)C1=C(C)N(Cc2ccccc2C(F)(F)F)C(=NCc2ccc3c(c2)OCO3)NC1c1ccccc1 (centres undefined)	.	.	4.9	0.1	.	.
Cc1nn(-c2ccccc2)c2sc(C(=O)O)cc12	-2.3	-4.0	17.1	-7.5	0.6	.
COC(=O)N1C[C@H](OCCCOCc2ccccc2)[C@H]2C[C@@H]1c1ccccc1O2	.	.	-5.4	1.7	.	.
Cc1ccc(NC(=O)CCC(=O)N/N=C/c2cccnc2)cc1	-1.9	0.7	4.1	5.1	0.2	.
COCc1c(Br)c(C)[nH]c(=O)c1C#N	-0.9	-8.7	-0.6	-0.6	-1.9	.
CN(N=Cc1ccc2c(c1)OCO2)C(=O)c1ccccc1N	.	.	-1.0	10.3	.	.
CCc1cccc(C)c1NC(=O)CSc1nnc(CCCOc2ccc(Cl)cc2Cl)n1C	-2.3	7.9	24.8*	10.3	0.6	8.3
Nc1ccc2nc(-c3cccc(-c4nc5ccc(N)cc5[nH]4)n3)[nH]c2c1	3.3	-1.0	+	+	2.5	+	ASAP1 inh confirm=+
Cc1ccc(Nc2nc(NCCO)c3ccccc3n2)cc1C	58.3*	0.0	18.1	28.4*	-0.8	.	ASAP1 inh confirm=6.2;Granule exo CP1=-2.1
CCN1CCCC1CNC(=O)c1ccc2c(c1)NC(=O)/C(=C\c1ccc(OC)c(OC)c1)S2 (centres undefined)	2.8	8.8	38.9*	23.8	-1.2	82.7*
Cc1ccc(OCC(=O)c2cc(C)c(C)cc2C)c([N+](=O)[O-])n1	5.2	-14.5	-1.3	-5.0	3.6	.
CCn1c2c(n(C(C)=O)c1=O)C=C(C(=O)N1CCCC1)C(C)C(c1ccccc1)=C2 (centres undefined)	.	.	0.7	-4.6	.	.
COc1ccc([N+](=O)[O-])cc1NC(=S)NC(C)=O	0.7	6.5	-6.8	-4.2	-3.9	.
Cc1cc(OCC(=O)Nc2cccnc2)c2c(C)c(C)c(=O)oc2c1	-0.5	-1.5	28.8*	20.3	-1.4	29.8*
Cc1cc(C(=O)O)n(C(C)(C)C)n1	2.3	8.8	27.5*	-2.8	0.3	6.5
CC(=O)Nc1ncc2c(n1)CC(c1ccco1)CC2=O (centres undefined)	-1.0	-6.8	7.5	-12.7	1.6	.
O=C1[C@H]2[C@@H](/C=C/c3ccccc3)N3C(=O)CN(Cc4ccccn4)C(=O)[C@@]3(Cc3ccccc3)[C@H]2C(=O)N1c1ccccc1	-3.7	-9.9	-1.4	-21.1	4.6	.
COc1ccc(NC(=O)C(=O)NCCC2CCCCN2S(=O)(=O)c2ccc(F)cc2)cc1 (centres undefined)	5.1	-2.1	27.6*	14.7	-0.2	3.2
CCn1c(NC(=O)c2ccccc2)nc2ccccc21	4.7	-4.7	18.5	-17.5	4.2	.
Cc1onc(-c2ccccc2)c1C(=O)Nc1sc2c(c1C(N)=O)CCC2	-2.2	-13.7	6.5	16.3	-1.3	.
COC(=O)[C@]12C[C@H](CC(=O)N3CCCC3)C(=O)N(Cc3ccc4c(c3)OCO4)C1=C[C@H](COCc1ccccc1)O[C@@H]2C	.	.	-10.3	-0.9	.	.
Cn1c(C(=O)NCC2CCCO2)cc2c(=O)[nH]c3ccccc3c21 (centres undefined)	-0.4	-2.6	25.0*	14.8	.	-2.8
SMILES	Exocytosis inh	NRP1-CendR mod	ARFGAP1 inhibitor	ASAP1 inh	V-ATPase pHluor	ARFGAP1 confirm	others
COc1cc2c(cc1OC)C(C(=O)O)C(c1ccc3c(c1)OCO3)N(C)C2=O (centres undefined)	.	.	-0.9	-3.9	.	.
CNC(=O)[C@@H]1C[C@H]1[C@@H](NC(=O)OCc1ccccc1)c1ccccc1	4.8	7.6	25.3*	4.4	-8.7	1.9
COc1cc(C#Cc2c(-c3cncn3C)n(C)c3ccc(-c4ccc5cc[nH]c5c4)cc23)cc(OC)c1	25.4	7.3	31.8*	20.8	-2.1	21.2
CC1(C)Cc2c(cnn2-c2ccccc2)-c2c1c1ccccc1n2CC(O)CCl (centres undefined)	8.9	-6.1	25.8*	6.9	0.6	6.8
COc1ccc([N+](=O)[O-])cc1NC(=O)c1ccc(Br)s1	-0.2	-7.9	36.1*	38.0*	0.0	67.8*	ASAP1 inh confirm=53.7*
NS(=O)(=O)c1ccc(CNC(=S)NC2CCCC2)cc1	-0.7	3.2	29.2*	7.4	9.0	4.8
COc1ccc(-c2nc3cc(NC(=O)Cc4ccc(OC)c(OC)c4)ccc3o2)cc1	3.2	6.5	25.1*	9.9	-1.3	14.8
NC(=O)c1ccc(NC(=O)CSc2nc3ccccc3c(=O)n2CCCN2CCOCC2)cc1	-1.8	-9.5	-1.2	-5.9	-0.6	.
COc1ccc(/C=C2/SC(=S)N(Cc3ccccc3)C2=O)cc1O	-24.0	-15.6	6.5	10.3	-3.1	.
C=C(C)[C@@H]1CCC2(C(=O)O)CC[C@]3(C)[C@H](CC[C@@H]4[C@@]5(C)CCC(=O)C(C)(C)[C@@H]5CC[C@]43C)[C@@H]12 (some centres undefined)	2.3	-14.2	-11.0	-7.8	1.0	.
O=C(O)CSc1cc(NS(=O)(=O)c2cccc([N+](=O)[O-])c2)c2ccccc2c1O	75.1*	-29.4	25.1*	27.6*	0.1	-9.2	ASAP1 inh confirm=13.8;Granule exo CP1=-0.9
O=[N+]([O-])c1cccc(-n2cc3ccc([N+](=O)[O-])cc3n2)c1	3.6	0.4	40.1*	18.1	-0.4	44.8*
Cc1ccc(-c2nn(-c3ccccc3)cc2/C=C/C(=O)Nc2nccs2)cc1	-1.7	-7.4	52.1*	34.0*	-0.5	68.2*	ASAP1 inh confirm=23.9
COc1ccc(NC(=S)Nn2cnnc2)cc1OC	-1.1	5.5	4.6	0.2	-2.9	.
CCC(=O)NC(c1cccs1)c1cc(Cl)c2ccccc2c1O (centres undefined)	16.6	8.7	8.2	1.2	2.8	.
COC1=C(Nc2ccccc2OC)C(=O)c2ccccc2C1=O	-1.2	-12.1	4.8	4.4	-6.5	.
